Assay results reported in ChEMBL document CHEMBL5104210, “Discovery of antipsychotic loxapine derivatives against intracellular multidrug-resistant bacteria” (RSC Med Chem, 2022).
The source made the active and inactive calls. The calls are words filed in the database; no cut-off is given here.

What was measured:
Salmonella typhimurium [1] = assay: Antibacterial activity against intracellular multidrug-resistant Salmonella typhimurium ATCC14028 infected in mouse RAW264.7 cells assessed as reduction in intracellular bacterial survival level by RFP staining based high-content image analysis; assay type: functional, organism-based, Salmonella enterica subsp. enterica serovar Typhimurium; details: Salmonella enterica, ATCC14028, RAW264.7
Procedure, shortened: (§1)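 RAW264.7 cells were seeded for 20 h, then infected for 1 h at MOI 50 with RFP-expressing bacteria (2 h subculture, OD600 0.6 ≈ 1×10^8 CFU/mL). Gentamicin 100 mg/L was given for 1 h, then compound plus 20 mg/L gentamicin for 24 h. Cells were stained with CellTracker Green, fixed, and stained with DAPI. Whole-well high-content imaging gave intracellular RFP intensity for EC50 and DAPI nuclei counts for CC50.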

[2] = Cytotoxicity against mouse RAW264.7 cells assessed as reduction in number of cells by DAPI staining based high-content image analysis; assay type: toxicity, cell-based
Procedure, shortened: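 RAW264.7 seeded 20 h, infected 1 h with RFP-expressing S. Typhimurium (MOI 50), 100 mg/L gentamicin 1 h, then compound with 20 mg/L gentamicin 24 h. Cells stained with CellTracker Green, fixed in 3.7% formaldehyde, DAPI 0.2 mg/L. Whole-well high-content imaging at 10×; viable cells counted as DAPI-stained nuclei; CC50 calculated.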

[3] = Selectivity ratio of CC50 for cytotoxicity against mouse RAW264.7 cells to EC50 for antibacterial activity against intracellular multidrug-resistant Salmonella typhimurium ATCC14028 infected in mouse RAW264.7 cells; assay type: toxicity, cell-based; details: read-out: Ratio CC50/EC50; procedure, shortened: as §1
[4] = molecular target: D(2) dopamine receptor (Homo sapiens) (UniProt P14416); assay: Inhibition of isotope-labelled spiperone binding to recombinant dopamine D2 receptor (unknown origin)
Procedure, shortened: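 Human recombinant D2L receptor expressed in CHO cells (20 μg) incubated with increasing compound concentrations and 0.16 nM [3H]spiperone in Tris-HCl pH 7.4, 120 min at 25°C. Bound radioligand measured by filtration, washing and counting. Nonspecific binding defined with 10 μM haloperidol. Run as a contract service.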

Salmonella typhimurium [5] = assay: Antibacterial activity against intracellular multidrug-resistant Salmonella typhimurium ATCC14028 infected in human monocytic THP-1 cells assessed as reduction in viability of intracellular bacteria incubated for 24 hrs in presence of gentamicin by CFU assay; assay type: functional, organism-based, Salmonella enterica subsp. enterica serovar Typhimurium; details: Salmonella enterica, ATCC14028, THP-1, 24 h
Procedure, shortened: (§2)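 Bacteria were subcultured 1:100 from overnight LB cultures for 2 h at 37°C and resuspended in PBS to OD600 0.6. Host cells in 6-well plates were infected at MOI 25 for 1 h, treated with 100 mg/L gentamicin for 1 h, then given compound plus 20 mg/L gentamicin for 24 h. Cells were lysed in 0.1% Triton X-100, and lysates were serially diluted and plated on LB agar (37°C, 18 h) for CFU counts.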

Salmonella typhimurium [6] = assay: Antibacterial activity against intracellular multidrug-resistant Salmonella typhimurium ATCC14028 infected in human HT-29 cells assessed as reduction in viability of intracellular bacteria incubated for 24 hrs in presence of gentamicin by CFU assay; assay type: functional, organism-based, Salmonella enterica subsp. enterica serovar Typhimurium; details: Salmonella enterica, ATCC14028, HT-29, 24 h; procedure, shortened: as §2
Yersinia enterocolitica = assay: Antibacterial activity against Yersinia enterocolitica infected in mouse RAW264.7 cells assessed as reduction in number of viable intracellular bacteria incubated for 24 hrs by CFU assay; assay type: functional, organism-based; details: RAW264.7, 24 h
Procedure, shortened: (§3)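 RAW264.7 macrophages in DMEM + 10% heat-inactivated FBS infected 1 h at MOI 25 with bacteria (overnight LB culture diluted 1:100, grown 2 h at 37°C, resuspended in PBS to OD600 0.6). Washed, 100 mg/L gentamicin 1 h, then compound plus 20 mg/L gentamicin for 24 h. Lysed in 0.1% Triton X-100/PBS 10 min at 37°C, lysates serially diluted onto LB agar, colonies counted after 18 h at 37°C.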

Salmonella typhi = assay: Antibacterial activity against Salmonella typhi infected in mouse RAW264.7 cells assessed as reduction in number of viable intracellular bacteria incubated for 24 hrs by CFU assay; assay type: functional, organism-based, Salmonella enterica subsp. enterica serovar Typhi; details: Salmonella enterica, RAW264.7, 24 h; procedure, shortened: as §2
Salmonella typhimurium [7] = assay: Antibacterial activity against intracellular multidrug-resistant Salmonella typhimurium ATCC14028 infected in mouse J774.1 cells assessed as reduction in viability of intracellular bacteria incubated for 24 hrs in presence of gentamicin by CFU assay; assay type: functional, organism-based, Salmonella enterica subsp. enterica serovar Typhimurium; details: Salmonella enterica, ATCC14028, J774.1, 24 h; procedure, shortened: as §2
Salmonella typhimurium [8] = assay: Antibacterial activity against intracellular multidrug-resistant Salmonella typhimurium ATCC14028 infected in PMA induced human macrophagic THP-1 cells assessed as reduction in viability of intracellular bacteria incubated for 24 hrs in presence of gentamicin by CFU assay; assay type: functional, organism-based, Salmonella enterica subsp. enterica serovar Typhimurium; details: Salmonella enterica, ATCC14028, THP-1, 24 h; procedure, shortened: as §2
[9] = Cytotoxicity against PMA induced human macrophagic THP-1 cells assessed as reduction in cell viability in presence of gentamicin and measured after 24 hrs by MTT assay; assay type: toxicity, cell-based; details: PMA induced macrophagic THP-1 cells
Procedure, shortened: (§4)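 Cells were seeded and grown 20 h, then given test compound for 24 h. Media were DMEM + 10% heat-inactivated FBS (RAW264.7, J774.1, INT-407), RPMI 1640 + 10% FBS (THP-1) and McCoy's 5A + 10% FBS (HT-29, HCT-116), at 37°C and 5% CO2. MTT was added at 0.5 g/L for 1 h, formazan dissolved in DMSO, and A570 read. CC50 was calculated by curve fitting.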

Salmonella typhimurium [10] = assay: Antibacterial activity against intracellular ciprofloxacin-resistant Salmonella typhimurium NL10 infected in mouse RAW264.7 cells assessed as reduction in number of intracellular bacteria incubated for 24 hrs in presence of gentamycin by CFU assay; assay type: functional, organism-based, Salmonella enterica subsp. enterica serovar Typhimurium; details: Salmonella enterica, NL10, RAW264.7, 24 h; procedure, shortened: as §2
[11] = Cytotoxicity against human monocytic THP-1 cells assessed as reduction in cell viability in presence of gentamicin and measured after 24 hrs by MTT assay; assay type: toxicity, cell-based; procedure, shortened: as §4
Salmonella typhimurium [12] = assay: Antibacterial activity against intracellular multidrug-resistant clinical isolate Salmonella typhimurium CGC18 infected in mouse RAW264.7 cells assessed as reduction in number of intracellular bacteria incubated for 24 hrs in presence of gentamycin by CFU assay; assay type: functional, organism-based, Salmonella enterica subsp. enterica serovar Typhimurium; details: Salmonella enterica, CGC18, RAW264.7, 24 h; procedure, shortened: as §2
[13] = Cytotoxicity against mouse J774.1 cells assessed as reduction in cell viability in presence of gentamicin and measured after 24 hrs by MTT assay; assay type: toxicity, cell-based; procedure, shortened: as §4
Salmonella typhimurium [14] = assay: Antibacterial activity against intracellular multidrug-resistant Salmonella typhimurium ATCC14028 infected in human Intestine 407 cells assessed as reduction in viability of intracellular bacteria incubated for 24 hrs in presence of gentamicin by CFU assay; assay type: functional, organism-based, Salmonella enterica subsp. enterica serovar Typhimurium; details: Salmonella enterica, ATCC14028, Intestine 407, 24 h; procedure, shortened: as §2
Listeria monocytogenes = assay: Antibacterial activity against Listeria monocytogenes infected in mouse RAW264.7 cells assessed as reduction in number of viable intracellular bacteria incubated for 24 hrs by CFU assay; assay type: functional, organism-based; details: RAW264.7, 24 h; procedure, shortened: as §3
[15] = Cytotoxicity against human Intestine 407 cells assessed as reduction in cell viability in presence of gentamicin and measured after 24 hrs by MTT assay; assay type: toxicity, cell-based; procedure, shortened: as §4
[16] = Cytotoxicity against mouse RAW264.7 cells assessed as reduction in cell viability measured after 24 hrs by MTT assay; assay type: toxicity, cell-based; procedure, shortened: as §4
Salmonella typhimurium [17] = assay: Antibacterial activity against intracellular multidrug-resistant Salmonella typhimurium ATCC14028 infected in mouse RAW264.7 cells assessed as reduction in number of intracellular bacteria incubated for 24 hrs in presence of gentamycin by CFU assay; assay type: functional, organism-based, Salmonella enterica subsp. enterica serovar Typhimurium; details: Salmonella enterica, ATCC14028, RAW264.7, 24 h; procedure, shortened: as §2
[18] = Cytotoxicity against human HT-29 cells assessed as reduction in cell viability in presence of gentamicin and measured after 24 hrs by MTT assay; assay type: toxicity, cell-based; procedure, shortened: as §4
[19] = Cytotoxicity against human HCT-116 cells assessed as reduction in cell viability in presence of gentamicin and measured after 24 hrs by MTT assay; assay type: toxicity, cell-based; procedure, shortened: as §4
Staphylococcus aureus = assay: Antibacterial activity against methicillin-resistant Staphylococcus aureus USA 300 infected in mouse RAW264.7 cells assessed as reduction in number of viable intracellular bacteria incubated for 24 hrs by CFU assay; assay type: functional, organism-based; details: USA 300, RAW264.7, 24 h; procedure, shortened: as §2
Salmonella typhimurium [20] = assay: Antibacterial activity against intracellular multidrug-resistant Salmonella typhimurium ATCC14028 infected in human HCT-116 cells assessed as reduction in viability of intracellular bacteria incubated for 24 hrs in presence of gentamicin by CFU assay; assay type: functional, organism-based, Salmonella enterica subsp. enterica serovar Typhimurium; details: Salmonella enterica, ATCC14028, HCT-116, 24 h; procedure, shortened: as §2

Chain of D(2) dopamine receptor (Homo sapiens) (P14416 whole entry): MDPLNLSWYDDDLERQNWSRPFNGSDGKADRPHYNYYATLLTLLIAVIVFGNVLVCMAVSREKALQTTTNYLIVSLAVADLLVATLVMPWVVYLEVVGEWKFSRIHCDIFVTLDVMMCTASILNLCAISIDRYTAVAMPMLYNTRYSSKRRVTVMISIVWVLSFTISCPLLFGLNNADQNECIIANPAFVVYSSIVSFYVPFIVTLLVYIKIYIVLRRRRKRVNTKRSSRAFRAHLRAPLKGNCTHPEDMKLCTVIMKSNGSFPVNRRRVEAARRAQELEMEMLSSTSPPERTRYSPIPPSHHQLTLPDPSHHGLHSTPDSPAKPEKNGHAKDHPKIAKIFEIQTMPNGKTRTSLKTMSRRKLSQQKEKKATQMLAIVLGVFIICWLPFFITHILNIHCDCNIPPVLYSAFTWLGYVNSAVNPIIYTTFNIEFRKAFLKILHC

Row | Compound | EC50 (Salmonella typhimurium [1]) [µM] | CC50 [2] [µM] | selectivity ratio [3] | further results
1 | Clc1ccc2c(c1)C(NCCc1cccnc1)=Nc1ccccc1O2 | 38.2 | 74 | 1.9 | –
2 | Clc1ccc2c(c1)C(NCCc1ccc(Cl)c(Cl)c1)=Nc1ccccc1O2 | 31.1 | 82.7 | 2.7 | –
3 | Clc1ccc2c(c1)C(NCCN1CCCCC1)=Nc1ccccc1O2 | 4.34 | 22.2 | 5.1 | –
4 | Clc1ccc2c(c1)C(NCCCN1CCCC1)=Nc1ccccc1O2 | 1.12 | 16.3 | 14.6 | –
5 | Clc1ccc2c(c1)C(NCCCN1CCCCC1)=Nc1ccccc1O2 | 1.12 | 19.6 | 17.5 | –
6 | Oc1ccc(CCNC2=Nc3ccccc3Oc3ccc(Cl)cc32)cc1 | 33.5 | 52.1 | 1.6 | –
7 | CCCNC1=Nc2ccccc2Oc2ccc(Cl)cc21 | 56 | 112 | 2 | –
8 | O=C(CNC1=Nc2ccccc2Oc2ccc(Cl)cc21)N1CCCC1 | > 90 | > 90 | – | –
9 | Clc1ccc(CCNC2=Nc3ccccc3Oc3ccc(Cl)cc32)cc1 | 53.5 | > 90 | > 1.7 | –
10 | CCC(CC)NC1=Nc2ccccc2Oc2ccc(Cl)cc21 | 28.5 | 72.8 | 2.6 | –
11 | Clc1ccc2c(c1)C(NCCc1ccccc1)=Nc1ccccc1O2 | 21.2 | 56.3 | 2.7 | –
12 | Clc1ccc2c(c1)C(NCCN1CCOCC1)=Nc1ccccc1O2 | 32 | 84.7 | 2.6 | –
13 | CC(C)CCNC1=Nc2ccccc2Oc2ccc(Cl)cc21 | 55.1 | 70.1 | 1.3 | –
14 | Fc1ccc(CCNC2=Nc3ccccc3Oc3ccc(Cl)cc32)cc1 | 45.2 | > 90 | > 2 | –
15 | Clc1ccc2c(c1)C(N1CCNCC1)=Nc1ccccc1O2 [AMOXAPINE] | 7.25 | 107 | 14.8 | inhibition [4]: Active
16 | Clc1ccc2c(c1)C(NCCN1CCCC1)=Nc1ccccc1O2 | 4.89 | 26.6 | 5.4 | –
17 | CN1CCCC1CCNC1=Nc2ccccc2Oc2ccc(Cl)cc21 (stereo not drawn) | 1.22 | 23 | 18.9 | –
18 | NCC(=O)Nc1ccc(-n2nc(C(F)(F)F)cc2-c2ccc3c(ccc4ccccc43)c2)cc1 [AR-12] | – | 7.7 | – | –
19 | Clc1ccc2c(c1)C(NCc1ccccc1)=Nc1ccccc1O2 | 19.7 | 60.8 | 3.1 | –
20 | O=C1CCCN1CCCNC1=Nc2ccccc2Oc2ccc(Cl)cc21 | > 90 | > 90 | – | –
21 | CN(C)CCNC1=Nc2ccccc2Oc2ccc(Cl)cc21 | 3.65 | 34.6 | 9.5 | –
22 | CCCCCNC1=Nc2ccccc2Oc2ccc(Cl)cc21 | 54.1 | 72.7 | 1.3 | –
23 | Clc1ccc2c(c1)C(NCCc1ccncc1)=Nc1ccccc1O2 | 18.5 | 51.1 | 2.8 | –
24 | Clc1ccc2c(c1)C(NCC1CC1)=Nc1ccccc1O2 | 44 | 80.3 | 1.8 | –
25 | Clc1ccc2c(c1)C(NCCN1CCNCC1)=Nc1ccccc1O2 | 0.39 | 23.4 | 60 | EC50 (Salmonella typhimurium [5]): 1.78 µM; EC50 (Salmonella typhimurium [6]): 4.05 µM; EC50 (Yersinia enterocolitica): 0.83 µM; EC50 (Salmonella typhi): 0.28 µM; EC50 (Salmonella typhimurium [7]): 0.22 µM; EC50 (Salmonella typhimurium [8]): 0.22 µM; CC50 at 24 h [9]: 30.3 µM; EC50 (Salmonella typhimurium [10]): 0.64 µM; CC50 at 24 h [11]: 28.4 µM; EC50 (Salmonella typhimurium [12]): 0.63 µM; CC50 at 24 h [13]: 15.4 µM; EC50 (Salmonella typhimurium [14]): 3 µM; EC50 (Listeria monocytogenes): 1.51 µM; CC50 at 24 h [15]: 40.5 µM; CC50 at 24 h [16]: 20.7 µM; EC50 (Salmonella typhimurium [17]): 0.24 µM; CC50 at 24 h [18]: 32.5 µM; CC50 at 24 h [19]: 41 µM; EC50 (Staphylococcus aureus): 1.73 µM; EC50 (Salmonella typhimurium [20]): 2.47 µM
26 | O=C(O)c1cn(C2CC2)c2cc(N3CCNCC3)c(F)cc2c1=O [CIPROFLOXACIN] | 0.15 | – | – | –
